Bioassay records: PubChem, several laboratories
STAT1 inh – reduces IFN-gamma driven STAT1 reporter signal. NIH 3T3 STAT1-luciferase reporter, luminescence. AID 920. inhibition, % at 5.5 µM. hit rate 0.35% among 200,000;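 active means inhibition above a set limit, the mean inhibition across all tested compounds plus 3 SD, cut at about 34% in these data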
HSP90 inh – HSP90 refolding inhibition in rabbit reticulocyte lysate; luciferase refolding luminescence, 3 h; inhibition, % at 5.6 µM; hit rate 0.91% among 290,000; AID 1789;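 active means inhibition above the screen-wide mean plus 3 SD, computed separately per campaign, cut at about 16% in these data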;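 further: inhibitors lower the luminescence because luciferase stays unfolded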
TRAIL sens C8 – sensitizes caspase-8 expressing cells to TRAIL; hit rate 1% among 360,000; inhibition (viability loss, TRAIL sensitization), % at 10 µM; NB7+C8 cells + TRAIL, ATPlite viability luminescence;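 active means compounds causing at least 50% loss of cell viability in the single-dose screen, relative to plate controls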
PPC-1+TRAIL kill – compounds killing PPC-1 cancer cells with TRAIL present (potentiator screen, no TRAIL-free arm); cell killing (% activity), % at 4 µM or 5 µM; PPC-1 cells + TRAIL, ATPLite viability luminescence; AID 1443; hit rate 0.41% among 220,000;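 active means cell killing above 50% in the first pass at 4 µM, then a duplicate retest at 5 µM averaging 50% or more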
STAT3 act – STAT3 signaling activation | hit rate 0.91% among 190,000 | AID 871 | activation (% of control), % at 5.6 µM | U3A cells, IL-6 STAT3-luciferase reporter, luminescence; 100% = signal with IL-6 EC80 alone;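 active means activation above the screen-wide mean of compound activation plus 3 SD, cut at about 130% in these data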
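Material: STAT3-luciferase reporter U3A cells. Controls: IL-6-treated wells, 100% activation. Read-out: % activation versus median of IL-6-stimulated wells. Probe or stimulus: IL-6 stimulus at 33 ng/mL final. Timing: compound 1 h, then IL-6 6 h at 37 °C. Signal: reporter luminescence signal.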
STAT3 inh – STAT3 signaling inhibition; AID 862; U3A cells, IL-6 STAT3-luciferase reporter, luminescence; host cell line lacks STAT1; inhibition, % at 5.5 µM; hit rate 0.89% among 190,000;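 active means inhibition above the mean inhibition across all screened compounds plus 3 SD, cut at about 44% in these data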
HSP90 inh confirm – confirmation of HSP90 inhibitors. shares compounds with HSP90 inh. rabbit reticulocyte lysate, luciferase refolding luminescence, 3 h. inhibition, % at 5.9 µM. hit rate 64% among 2,300; in the data active means inhibition above about 18%
FLuc counter – firefly luciferase inhibition, HSP90 counter-screen; shares compounds with HSP90 inh; purified native firefly luciferase, luminescence; inhibition, % at 5.9 µM; hit rate 48% among 2,300; AID 1847;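 active means inhibition above the mean inhibition of all tested sample wells plus 3 SD, cut at about 10% in these data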
Target sequence (P08659 whole entry, looked up): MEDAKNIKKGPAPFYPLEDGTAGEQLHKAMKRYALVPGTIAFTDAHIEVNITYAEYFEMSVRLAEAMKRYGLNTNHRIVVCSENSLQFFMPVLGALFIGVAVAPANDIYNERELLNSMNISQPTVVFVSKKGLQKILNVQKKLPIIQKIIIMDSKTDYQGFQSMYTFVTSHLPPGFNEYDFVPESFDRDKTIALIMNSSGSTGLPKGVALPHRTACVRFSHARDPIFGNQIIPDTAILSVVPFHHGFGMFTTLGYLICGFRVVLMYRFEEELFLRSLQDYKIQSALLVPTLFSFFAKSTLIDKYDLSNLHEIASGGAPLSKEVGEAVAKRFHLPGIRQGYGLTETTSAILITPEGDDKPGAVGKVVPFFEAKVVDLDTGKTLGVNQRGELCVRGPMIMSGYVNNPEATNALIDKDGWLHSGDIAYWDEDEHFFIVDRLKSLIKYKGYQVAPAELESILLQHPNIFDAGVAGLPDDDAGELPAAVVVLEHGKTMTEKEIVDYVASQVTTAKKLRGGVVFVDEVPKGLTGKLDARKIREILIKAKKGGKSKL
A number is an active result. The list is not random: actives were taken first. Their share in the collection is about 2.3%.

`N#CC(Cc1cccc(CC(C#N)(c2ccccc2)c2ccccc2)c1)(c1ccccc1)c1ccccc1` gave HSP90 inh 40, TRAIL sens C8 inactive, HSP90 inh confirm inactive and FLuc counter inactive.
Screening CCCC(C(=O)NCCC(C)C)N(Cc1ccccc1Cl)C(=O)c1snc(C(N)=O)c1N (centres undefined) returned HSP90 inh 17, TRAIL sens C8 inactive, HSP90 inh confirm inactive and FLuc counter inactive.
Screening NNC(=O)c1c(O)c2cccc3c2n(c1=O)CCC3 returned HSP90 inh 19, TRAIL sens C8 inactive, HSP90 inh confirm inactive and FLuc counter inactive.
`Cc1ccc(C(=O)Nc2cccc(C(=O)O)c2)cc1` gave STAT1 inh 82, HSP90 inh 82, PPC-1+TRAIL kill inactive, STAT3 act inactive, STAT3 inh 98, HSP90 inh confirm 88 and FLuc counter 83.
CCOc1ccc(CCNC(=O)CCOc2cc(C)ccc2C)cc1OCC was read as HSP90 inh inactive and TRAIL sens C8 inactive.
Screening Cc1ccc(C(=O)Nc2ccc(C(=O)O)cc2NC(=O)c2ccc(C)cc2)cc1 returned HSP90 inh 60, TRAIL sens C8 inactive, HSP90 inh confirm 55 and FLuc counter 37.
`CCc1ccccc1NC(=O)C/C(C)=N/NC(=O)COc1ccccc1C` gave HSP90 inh inactive and TRAIL sens C8 inactive.
`CCn1c(=O)c2cc(C(=O)N(C)c3ccc(OC)cc3OC)sc2c2ccccc21` gave HSP90 inh 23, TRAIL sens C8 inactive, PPC-1+TRAIL kill inactive, HSP90 inh confirm inactive and FLuc counter inactive.
Fc1ccc(-n2nnc(-c3nccs3)n2)cc1 was read as STAT1 inh inactive, HSP90 inh 20, TRAIL sens C8 inactive, PPC-1+TRAIL kill inactive, HSP90 inh confirm 32 and FLuc counter 25.
CN(C)S(=O)(=O)c1cccc(C(=O)NC(=S)N(CCC#N)Cc2cccnc2)c1 was read as STAT1 inh inactive, HSP90 inh inactive, TRAIL sens C8 inactive, PPC-1+TRAIL kill inactive, STAT3 act inactive and STAT3 inh inactive.
Cc1ccccc1N=Nc1c(C)[nH]n(C(N)=S)c1=O was read as STAT1 inh inactive, HSP90 inh inactive, TRAIL sens C8 inactive, PPC-1+TRAIL kill inactive, STAT3 act inactive and STAT3 inh inactive.
`O=C(Nc1ccc(Cn2cccn2)cc1)c1ccc(COc2ccc(Br)cc2)cc1` gave STAT1 inh inactive, HSP90 inh inactive, TRAIL sens C8 inactive, PPC-1+TRAIL kill inactive, STAT3 act inactive and STAT3 inh inactive.
Cc1oc(-c2ccc(-c3ccccc3)cc2)nc1CN(C)C1CCOC1 (centres undefined) was read as STAT1 inh inactive, HSP90 inh 75, TRAIL sens C8 inactive, PPC-1+TRAIL kill inactive, STAT3 act inactive, STAT3 inh inactive, HSP90 inh confirm 86 and FLuc counter inactive.
`Cc1ccccc1-c1ccc(=O)n(CC(=O)Nc2ccc(N3CCOCC3)cc2)n1` gave STAT1 inh inactive, HSP90 inh 43, TRAIL sens C8 inactive, PPC-1+TRAIL kill inactive, STAT3 act inactive, STAT3 inh inactive, HSP90 inh confirm inactive and FLuc counter inactive.
For CC(=O)Nc1cccc(-c2csc(Nc3ncccn3)n2)c1 the results were STAT1 inh inactive, HSP90 inh inactive, PPC-1+TRAIL kill inactive, STAT3 act inactive and STAT3 inh inactive.
CCOc1ccc(NC(=O)C2=C(C)NC(=S)NC2c2ccc(O)c(OC)c2)cc1 (centres undefined) was read as STAT1 inh inactive, HSP90 inh inactive, TRAIL sens C8 inactive, PPC-1+TRAIL kill inactive, STAT3 act inactive and STAT3 inh inactive.
For N#Cc1nc(-c2cccc3ccccc23)oc1N1CCCCC1 the results were STAT1 inh inactive, HSP90 inh 21, TRAIL sens C8 inactive, PPC-1+TRAIL kill inactive, STAT3 act inactive, STAT3 inh inactive, HSP90 inh confirm inactive and FLuc counter inactive.
O=C(Nc1cccc(-c2cn3cccnc3n2)c1)c1ccc2c(c1)OCO2 was read as STAT1 inh inactive, HSP90 inh inactive, TRAIL sens C8 inactive, PPC-1+TRAIL kill inactive, STAT3 act inactive and STAT3 inh inactive.
For O=C(CN1C(=O)c2ccccc2C1=O)c1ccccc1 the results were STAT1 inh inactive, HSP90 inh inactive, TRAIL sens C8 inactive, PPC-1+TRAIL kill inactive, STAT3 act inactive and STAT3 inh inactive.
For CCN(CC)c1ccc2cc(/C(N)=N/NC(=O)c3cccs3)c(=O)oc2c1 the results were HSP90 inh 22, PPC-1+TRAIL kill inactive, HSP90 inh confirm inactive and FLuc counter inactive.
`CN(C)C(=O)CCc1nc(-c2ccc(C(C)(C)C)cc2)no1` gave STAT1 inh inactive, HSP90 inh 20, TRAIL sens C8 inactive, PPC-1+TRAIL kill inactive, STAT3 act inactive, STAT3 inh inactive, HSP90 inh confirm 27 and FLuc counter inactive.
CCOc1ccc(CCNC(=O)CN2CCN(Cc3ccccc3F)C2=O)cc1OCC was read as STAT1 inh inactive, HSP90 inh inactive, TRAIL sens C8 inactive, PPC-1+TRAIL kill inactive, STAT3 act inactive and STAT3 inh inactive.
Cc1ccc(C2=NOC(=O)/C2=C\C=C\c2ccccc2)cc1 was read as STAT1 inh inactive, HSP90 inh inactive, TRAIL sens C8 inactive, PPC-1+TRAIL kill inactive, STAT3 act inactive and STAT3 inh inactive.
O=C(C=C1NCCN1)c1ccccc1 was read as TRAIL sens C8 inactive.
`CCOC(=O)Nc1ccc2c(c1)N(C(=O)CCN(CC)CC)c1ccccc1CC2` gave HSP90 inh 26, TRAIL sens C8 inactive, HSP90 inh confirm inactive and FLuc counter inactive.
O=C1CCC(c2ccccc2)(C2CCN(Cc3ccccc3)CC2)C(=O)N1 (centres undefined) was read as TRAIL sens C8 inactive.
CCOC(=O)CON1C(=O)c2ccccc2C1=O was read as STAT1 inh inactive, HSP90 inh 26, TRAIL sens C8 inactive, PPC-1+TRAIL kill inactive, STAT3 act inactive, STAT3 inh inactive, HSP90 inh confirm inactive and FLuc counter inactive.
Screening O=C(COc1ccccc1-c1ccccc1)NCCN1C(=O)S/C(=C\c2cccnc2)C1=O returned STAT1 inh inactive, HSP90 inh inactive, TRAIL sens C8 inactive, PPC-1+TRAIL kill inactive, STAT3 act inactive and STAT3 inh inactive.
For O=c1[nH]c(Cc2ccccc2)nc2c1oc1ccccc12 the results were STAT1 inh inactive, HSP90 inh inactive, TRAIL sens C8 inactive, PPC-1+TRAIL kill inactive, STAT3 act inactive and STAT3 inh inactive.
For CCOC(=O)CNC(=O)c1cnc(Nc2ccccc2OC)c2ccccc12 the results were HSP90 inh inactive and TRAIL sens C8 inactive.
Screening CCc1nnc(NC(=O)CSc2nc(C)c3c(c2C#N)CCCC3)s1 returned STAT1 inh inactive, HSP90 inh 20.8, TRAIL sens C8 66.2, PPC-1+TRAIL kill 57.3, STAT3 act inactive, STAT3 inh inactive, HSP90 inh confirm inactive and FLuc counter inactive.
Screening COc1ccccc1C1CCN(Cc2ccc(Cl)c(Cl)c2)CC1 returned HSP90 inh inactive and TRAIL sens C8 inactive.
`CC(C)CC1C(C#N)=C(N)Oc2n[nH]c(-c3cccs3)c21` (centres undefined) gave STAT1 inh inactive, HSP90 inh 18, TRAIL sens C8 inactive, PPC-1+TRAIL kill inactive, STAT3 act inactive, STAT3 inh inactive, HSP90 inh confirm inactive and FLuc counter inactive.
`CSc1nnc(-c2ccccc2)c(-c2ccccc2)n1` gave HSP90 inh inactive, TRAIL sens C8 inactive and PPC-1+TRAIL kill inactive.
